Measurements as given in paper PMC10288500 (ACS Bio & Med Chem Au, 2023).

Legend:
HEK293 cells = experiment: MTT cytotoxicity assay; assay type: cell-based; details: 0.0001 nM–10 μM, 24 h
Outline: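 HEK293 plated at 7500 cells/well and grown 24 h at 37 °C, 5% CO2. Exposed to compound 0.0001 nM–10 μM for 24 h at 37 °C. Viability read by MTT on a multimode plate reader.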

TNFR2 = molecular target: T1, TNFR2 (Homo sapiens, UniProt P20333); experiment: RelB transcription factor activity assay; assay type: cell-based; details: HUVEC cells, 250 nM, densitometry
T1 sequence (P20333 23-461): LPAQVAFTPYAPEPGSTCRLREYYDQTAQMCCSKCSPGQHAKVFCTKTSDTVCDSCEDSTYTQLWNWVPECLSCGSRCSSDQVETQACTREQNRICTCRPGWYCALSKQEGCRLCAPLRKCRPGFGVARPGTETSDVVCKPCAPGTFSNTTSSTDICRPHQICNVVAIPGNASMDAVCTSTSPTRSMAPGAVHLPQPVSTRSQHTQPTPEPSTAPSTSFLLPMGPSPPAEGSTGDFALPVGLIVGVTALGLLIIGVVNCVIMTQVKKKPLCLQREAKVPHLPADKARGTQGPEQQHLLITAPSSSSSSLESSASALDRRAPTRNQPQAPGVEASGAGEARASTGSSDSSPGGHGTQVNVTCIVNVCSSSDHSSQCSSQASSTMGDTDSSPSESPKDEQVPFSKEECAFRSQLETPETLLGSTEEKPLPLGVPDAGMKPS
Outline: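 HUVEC grown on gelatin-coated dishes in EGM-2 with 2% FBS, plated 1 million/well overnight, then transfected with 0.5 μg membrane TNF plasmid. After 6 h, medium replaced and compound (250 nM) added overnight. Lysates in native buffer, BCA, SDS–PAGE, immunoblotted for RelB; bands quantified by densitometry.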

TNFR1 = molecular target: T2, TNFR1 (Homo sapiens, UniProt P19438); experiment: IκB degradation assay; assay type: cell-based; details: HEK293 cells, 0.01 to 500 nM
T2 sequence (P19438 30-455): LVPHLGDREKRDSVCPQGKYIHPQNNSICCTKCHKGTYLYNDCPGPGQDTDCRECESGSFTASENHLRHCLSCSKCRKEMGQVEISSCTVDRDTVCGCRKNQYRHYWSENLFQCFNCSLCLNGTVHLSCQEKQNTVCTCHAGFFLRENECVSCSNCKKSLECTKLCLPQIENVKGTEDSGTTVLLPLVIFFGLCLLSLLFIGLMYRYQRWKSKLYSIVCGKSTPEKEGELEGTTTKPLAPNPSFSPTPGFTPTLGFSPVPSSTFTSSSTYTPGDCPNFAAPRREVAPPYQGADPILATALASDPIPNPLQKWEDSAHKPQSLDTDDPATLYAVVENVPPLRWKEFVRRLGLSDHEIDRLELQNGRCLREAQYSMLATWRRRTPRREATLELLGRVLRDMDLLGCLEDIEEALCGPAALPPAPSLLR
Outline: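 HEK293 seeded at 0.4 million/mL in six-well plates overnight, then given compound 0.01–500 nM or DMSO for 2 h, then TNF 10 ng/mL for 30 min. Lysis in native buffer with protease inhibitor, 30 min on ice; BCA. 80 μg protein run on SDS–PAGE, immunoblotted for IκBα and β-actin. Bands quantified by densitometry (n = 3).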

[1] = system: IL-1α-induced NF-κB activation; experiment: IL-1α-induced NF-κB activation assay; assay type: cell-based; details: HEK293 cells, IL-1α 10 ng/mL, 0.01 to 500 nM, 24 h
Outline: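 HEK293 cells were transfected with NF-κB firefly/Renilla luciferase reporters and replated next day at 7500 cells/well in phenol red–free DMEM. Compound 0.01–500 nM or DMSO was incubated with or without IL-1α 10 ng/mL for 24 h at 37 °C. Sequential firefly and Renilla luminescence read with Dual-Glo reagents. Means ± SD of three experiments.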

TRADD = experiment: TRADD-induced NF-κB activation assay; assay type: cell-based; details: HEK293 cells overexpressing TRADD, 0.01 to 500 nM, without TNF
Outline: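 HEK293 (0.8 million/well, six-well) transfected with 1 μg NF-κB firefly reporter, 0.1 μg Renilla reporter, 1 μg TRADD plasmid and 0.4 μg empty vector (2.5 μg total); controls received empty vector instead of TRADD. Replated at 7500 cells/well after 3 h. Compound 0.01–500 nM or DMSO added 5 h later. Dual luciferase read 24 h post-treatment. Means ± SD, three experiments.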

[2] = Solubility by dynamic light scattering; assay type: physicochemical
TNF = details: read-out: EC50, inhibition of NF-κB; cited from earlier work

Row | Compound | cytotoxicity (MTT) (HEK293 cells) | effect on membrane TNF-TNFR2-induced activation of RelB (TNFR2) | extent of inhibition of TNF-induced IκB degradation (TNFR1) | effect on IL-1α-induced NF-κB activation [1] | effect on TRADD-induced NF-κB activation (TRADD) | aggregation by DLS at 200 μM [2] | EC50 (TNF)
1 | COc1cc(C(=O)NS(=O)(=O)c2ccccc2C)ccc1Cc1cn(C)c2ccc(NC(=O)OC3CCCC3)cc12 [zafirlukast] | No appreciable cytotoxicity | minimal effect | partially inhibited | failed to mitigate | little effect | aggregation | 
2 | Cc1ccc(C)c(Cn2c(C(O)c3ccncc3)nc3ccc(-c4cnn(C)c4)cc32)c1 (stereo not shown) [UCB-9260] |  |  |  |  |  |  | 250 nM
